Results from ChEMBL document CHEMBL3769370, “Synthesis and SAR of 4-methyl-5-pentylbenzene-1,3-diol (MPBD), produced by Dictyostelium discoideum” (2016).
Active and inactive are the calls of the source. No cut-off for these calls is given here.

Key:
Format in all cases: functional
Escherichia coli [1] = experiment: Antibacterial activity against Escherichia coli at 100 mM after 16 to 24 hrs by disk diffusion assay; settings: for zone of inhibition at 100000 µM: read-out: DIZ
Procedure, shortened: (§1)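 Bacteria grown in Lysogeny broth (LB), spread on LB or lactose peptone (LP) agar, and plates dried 10 min. 6 mm filter-paper disks placed, five per plate, at least 3 cm apart. Each disk loaded with a 100 mM solution of compound. Incubation 16–24 h at 37 °C. Zone of clearance around each disk inspected and photographed.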

Bacillus subtilis [2] = experiment: Antibacterial activity against Bacillus subtilis at 100 mM after 16 to 24 hrs by disk diffusion assay; settings: for zone of inhibition at 100000 µM: read-out: DIZ; procedure, shortened: as §1
Bacillus subtilis [3] = experiment: Antibacterial activity against Bacillus subtilis at 50 mM after 16 to 24 hrs by disk diffusion assay; settings: read-out: DIZ
Procedure, shortened: (§2)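 Positive-control disks loaded with 50 mM ampicillin solution. Bacteria grown in LB and spread on LB or LP agar, with plates dried 10 min before disks were placed. Disks were 6 mm filter paper, five per plate spaced at least 3 cm apart. Plates held at 37 °C for 16–24 h, then the clearance zone was checked and photographed.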

Escherichia coli [4] = experiment: Antibacterial activity against Escherichia coli at 50 mM after 16 to 24 hrs by disk diffusion assay; settings: read-out: DIZ; procedure, shortened: as §2

## CCCCCc1cc(O)cc(O)c1C
Escherichia coli [1]
  zone of inhibition at 100000 µM: 5 mm
Bacillus subtilis [2]
  zone of inhibition at 100000 µM: 1 mm

## CC1(C)S[C@@H]2[C@H](NC(=O)[C@H](N)c3ccccc3)C(=O)N2[C@H]1C(=O)O [AMPICILLIN]
Bacillus subtilis [3]
  zone of inhibition at 50000 µM: 7 mm
Escherichia coli [4]
  zone of inhibition at 50000 µM: 7 mm

## CCCCCc1cc(O)cc(O)c1CC
Escherichia coli [1]
  zone of inhibition at 100000 µM: 4 mm
Bacillus subtilis [2]
  zone of inhibition at 100000 µM: 1 mm

## CCCCCc1cc(OC)cc(OC)c1C
Escherichia coli [1]
  Activity: inactive
Bacillus subtilis [2]
  Activity: inactive

## CCCCCc1cc(O)cc(O)c1CCC
Escherichia coli [1]
  zone of inhibition at 100000 µM: 4 mm
Bacillus subtilis [2]
  zone of inhibition at 100000 µM: 4 mm

## CCCCCc1cc(O)ccc1C
Escherichia coli [1]
  zone of inhibition at 100000 µM: 1 mm
Bacillus subtilis [2]
  zone of inhibition at 100000 µM: 1 mm
